These results are taken from ChEMBL document CHEMBL2034845, “Synthesis and in vitro characterization of trans- and cis-[(18)F]-4-methylbenzyl 4-[(pyrimidin-2-ylamino)methyl]-3-fluoropiperidine-1-carboxylates as new potential PET radiotracer candidates for the NR2B subtype N-methyl-D-aspartate receptor” (Eur J Med Chem, 2012).

For orientation: logD means the decadic logarithm of the distribution of all forms, ionised or not, between an organic phase and buffer at a given pH. Read a high logD as higher lipophilicity. In general, Kd refers to a measure of binding affinity in units of concentration. A high value points to weaker binding.

In series [1] the target is Glutamate receptor ionotropic, NMDA 2B (Rattus norvegicus) (UniProt Q00960). Kind of series: Binding affinity to NMDAR NR2B in Sprague-Dawley rat brain thalamus assessed per mg of protein. The class given is tissue-based. The conditions noted are these: tested as the 18F-labelled form. In short, it runs like this:
(§1)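 Saturation binding on mounted rat brain tissue sections. Sections were pre-incubated twice for 10 min at r.t. in 50 mM Tris-HCl pH 7.4 with 10 mM EDTA, then exposed to free [18F] ligand at 0.15–48 nM. Washes were 5, 5 and 15 min in 50 mM Tris-HCl pH 7.4 at 4 °C, followed by a cold distilled-water dip and drying on a hot plate. Autoradiographic optical densities (DLU/mm²) were converted with spiked brain-homogenate standards. Specific binding was taken as total minus nonspecific for each region. Kd and Bmax were obtained from Scatchard plots.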

Series [2] has the same target. Put plainly: Ratio of Bmax to Kd at NMDAR NR2B in Sprague-Dawley rat brain hippocampus. The format is tissue-based. The conditions noted are these: tested as the 18F-labelled form. In outline: (§2)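 Bmax/Kd ratio for each brain region. Bmax and Kd came from Scatchard analysis of specific autoradiographic binding on rat brain sections. Free [18F] ligand ran from 0.15 to 48 nM, with Tris-HCl pH 7.4 pre-incubation and cold washes. Radioactivity was calibrated against spiked tissue-homogenate standards.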

For series [3] the target is unchanged. Kind of series: Binding affinity to NMDAR NR2B in Sprague-Dawley rat brain hippocampus assessed per mg of protein. The class given is tissue-based. The conditions noted are these: tested as the 18F-labelled form. In outline:
as §1

Series [4] has the same target. Kind of series: Ratio of Bmax to Kd at NMDAR NR2B in Sprague-Dawley rat brain cortex. The settings on record: tested as the 18F-labelled form. In short, it runs like this: as §2
Series [5] shares this target. Kind of series: Ratio of Bmax to Kd at NMDAR NR2B in Sprague-Dawley rat brain thalamus. The class given is tissue-based. The settings on record: tested as the 18F-labelled form. In outline:
as §2

For series [6] the target is unchanged. Kind of series: Binding affinity to NMDAR NR2B in Sprague-Dawley rat brain striatum assessed per mg of protein. The class given is tissue-based. The settings on record: tested as the 18F-labelled form. In outline: as §1
The target is the same in series [7]. Kind of series: Ratio of Bmax to Kd at NMDAR NR2B in Sprague-Dawley rat brain striatum. The class given is tissue-based. The settings on record: tested as the 18F-labelled form. In outline: as §2
The target is the same in series [8]. Kind of series: Ratio of Bmax to Kd at NMDAR NR2B in Sprague-Dawley rat brain olfactory tubercle. The class given is tissue-based. The settings on record: tested as the 18F-labelled form. In outline: as §2
Series [9] has the same target. Put plainly: Binding affinity to NMDAR NR2B in Sprague-Dawley rat brain olfactory tubercle assessed per mg of protein. The class given is tissue-based. The conditions noted are these: tested as the 18F-labelled form. In short, it runs like this: as §1
For series [10] the target is unchanged. Put plainly: Binding affinity to NMDAR NR2B in Sprague-Dawley rat brain cortex assessed per mg of protein. The settings on record: tested as the 18F-labelled form. The class given is tissue-based. In short, it runs like this:
as §1

The subject of a further series is Cerebellum. Put plainly: Drug uptake in Sprague-Dawley rat cerebellum at 8 nM after 90 mins by autoradiography analysis. The format is ADME, tissue-based. The settings on record: 1.5 h, 0.008 µM.
For another series, the system named is Thalamus. Put plainly: Drug uptake in Sprague-Dawley rat thalamus at 8 nM after 90 mins by autoradiography analysis. The format is ADME, tissue-based. The conditions noted are these: 1.5 h, 0.008 µM.
A short description of series [11]: Lipophilicity, log D of the compound in octanol-[…] at 10 uM after 40 mins by shake flask method. The class given is physicochemical. In short, it runs like this: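 Shake-flask method. Tubes held 1 mL octanol and 1 mL […] buffer plus [18F] tracer, were stirred for 40 min and centrifuged for 5 min. Two 100 µL aliquots from each phase were gamma-counted. logD7.4 was calculated from the ratio of octanol to aqueous radioactivity. Four tubes were used.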

Series [12] deals with T1, Glutamate receptor ionotropic, NMDA 2B (Rattus norvegicus, UniProt Q00960). Kind of series: Binding affinity to NMDAR NR2B in Sprague-Dawley rat brain hippocampus. The class given is tissue-based. In short, it runs like this:
as §1

Series [13] has as its target T1, Glutamate receptor ionotropic, NMDA 2B. Kind of series: Binding affinity to NMDAR NR2B in Sprague-Dawley rat brain thalamus. The class given is tissue-based. In short, it runs like this:
as §1

For series [14] the target is unchanged. Put plainly: Binding affinity to NMDAR NR2B in Sprague-Dawley rat brain striatum. The class given is tissue-based. In short, it runs like this:
as §1

The target is the same in series [15]. Kind of series: Binding affinity to NMDAR NR2B in Sprague-Dawley rat brain olfactory tubercle. The class given is tissue-based. In outline:
as §1

A further series has as its system Nucleic Acid. Kind of series: Ratio of drug uptake in […] in Sprague-Dawley rat at 8 nM after 90 mins by autoradiography analysis. The class given is ADME, tissue-based. The settings on record: 1.5 h, 0.008 µM.
The next series deals with Cortex. Put plainly: Drug uptake in Sprague-Dawley rat cortex at 8 nM after 90 mins by autoradiography analysis. The format is ADME, tissue-based. The conditions noted are these: 1.5 h, 0.008 µM.
The test system of another series is Striatum. Kind of series: Binding to Sprague-Dawley rat striatum sections at 8 nM after 90 mins by autoradiography analysis. The settings on record: in vitro, 1.5 h, 0.008 µM.
Series [16] is described as follows: Drug uptake in Sprague-Dawley rat forebrain at 8 nM after 90 mins by autoradiography analysis. The settings on record: 1.5 h, 0.008 µM.
The nature of series [17]: Drug uptake in Sprague-Dawley rat olfactory tubercle at 8 nM after 90 mins by autoradiography analysis. The format is ADME, tissue-based. The conditions noted are these: 1.5 h, 0.008 µM.
The subject of the next series is Brain. Put plainly: Drug uptake in Sprague-Dawley rat brain at 8 nM after 90 mins by autoradiography analysis in presence of 10 uM Ro 256981. The format is ADME, tissue-based. The settings on record: 1.5 h, 0.008 µM.
In another series the test system is Hippocampus. Kind of series: Drug uptake in Sprague-Dawley rat hippocampus at 8 nM after 90 mins by autoradiography analysis. The class given is ADME, tissue-based. The settings on record: 1.5 h, 0.008 µM.
The target of series [18] is T1, Glutamate receptor ionotropic, NMDA 2B. Put plainly: Binding affinity to NMDAR NR2B in Sprague-Dawley rat brain cortex. The format is tissue-based. In short, it runs like this: as §1

Chain of Glutamate receptor ionotropic, NMDA 2B (Rattus norvegicus) (Q00960 27-1482 limits assumed): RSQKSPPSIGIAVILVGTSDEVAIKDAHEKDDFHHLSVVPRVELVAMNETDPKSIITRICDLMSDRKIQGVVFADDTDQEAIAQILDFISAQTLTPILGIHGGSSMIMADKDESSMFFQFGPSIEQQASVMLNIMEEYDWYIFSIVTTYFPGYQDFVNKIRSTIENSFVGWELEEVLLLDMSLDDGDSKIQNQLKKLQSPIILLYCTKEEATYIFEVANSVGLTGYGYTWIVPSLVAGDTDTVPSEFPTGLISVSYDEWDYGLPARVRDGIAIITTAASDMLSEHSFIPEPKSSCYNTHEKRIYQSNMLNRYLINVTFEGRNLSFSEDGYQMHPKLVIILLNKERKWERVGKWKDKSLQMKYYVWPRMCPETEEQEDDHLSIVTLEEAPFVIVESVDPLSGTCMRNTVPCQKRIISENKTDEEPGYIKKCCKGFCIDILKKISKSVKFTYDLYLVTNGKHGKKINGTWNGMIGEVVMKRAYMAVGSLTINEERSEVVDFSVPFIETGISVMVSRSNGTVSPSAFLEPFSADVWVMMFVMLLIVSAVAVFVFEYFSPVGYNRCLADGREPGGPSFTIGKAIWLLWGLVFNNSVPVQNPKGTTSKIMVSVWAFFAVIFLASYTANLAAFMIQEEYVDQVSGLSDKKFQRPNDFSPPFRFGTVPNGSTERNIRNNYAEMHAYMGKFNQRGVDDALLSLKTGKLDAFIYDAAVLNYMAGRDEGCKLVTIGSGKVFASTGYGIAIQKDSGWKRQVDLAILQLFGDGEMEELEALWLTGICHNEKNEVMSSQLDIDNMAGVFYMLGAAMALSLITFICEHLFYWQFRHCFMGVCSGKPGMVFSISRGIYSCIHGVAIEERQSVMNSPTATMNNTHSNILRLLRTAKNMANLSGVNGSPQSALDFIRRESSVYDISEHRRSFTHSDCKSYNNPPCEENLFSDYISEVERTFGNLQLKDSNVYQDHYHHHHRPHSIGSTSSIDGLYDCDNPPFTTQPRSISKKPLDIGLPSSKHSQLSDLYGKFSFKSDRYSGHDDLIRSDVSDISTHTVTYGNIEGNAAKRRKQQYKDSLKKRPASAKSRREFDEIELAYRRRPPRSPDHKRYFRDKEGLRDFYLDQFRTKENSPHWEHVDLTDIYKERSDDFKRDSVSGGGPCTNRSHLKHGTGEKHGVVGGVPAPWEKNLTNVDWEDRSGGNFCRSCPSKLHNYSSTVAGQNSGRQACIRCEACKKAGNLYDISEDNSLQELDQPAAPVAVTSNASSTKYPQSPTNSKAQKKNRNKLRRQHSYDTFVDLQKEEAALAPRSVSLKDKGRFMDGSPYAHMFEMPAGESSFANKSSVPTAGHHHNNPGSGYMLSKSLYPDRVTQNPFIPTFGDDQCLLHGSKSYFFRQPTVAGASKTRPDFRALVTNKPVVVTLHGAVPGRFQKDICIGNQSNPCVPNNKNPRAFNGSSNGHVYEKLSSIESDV
T1 sequence (Q00960 whole entry): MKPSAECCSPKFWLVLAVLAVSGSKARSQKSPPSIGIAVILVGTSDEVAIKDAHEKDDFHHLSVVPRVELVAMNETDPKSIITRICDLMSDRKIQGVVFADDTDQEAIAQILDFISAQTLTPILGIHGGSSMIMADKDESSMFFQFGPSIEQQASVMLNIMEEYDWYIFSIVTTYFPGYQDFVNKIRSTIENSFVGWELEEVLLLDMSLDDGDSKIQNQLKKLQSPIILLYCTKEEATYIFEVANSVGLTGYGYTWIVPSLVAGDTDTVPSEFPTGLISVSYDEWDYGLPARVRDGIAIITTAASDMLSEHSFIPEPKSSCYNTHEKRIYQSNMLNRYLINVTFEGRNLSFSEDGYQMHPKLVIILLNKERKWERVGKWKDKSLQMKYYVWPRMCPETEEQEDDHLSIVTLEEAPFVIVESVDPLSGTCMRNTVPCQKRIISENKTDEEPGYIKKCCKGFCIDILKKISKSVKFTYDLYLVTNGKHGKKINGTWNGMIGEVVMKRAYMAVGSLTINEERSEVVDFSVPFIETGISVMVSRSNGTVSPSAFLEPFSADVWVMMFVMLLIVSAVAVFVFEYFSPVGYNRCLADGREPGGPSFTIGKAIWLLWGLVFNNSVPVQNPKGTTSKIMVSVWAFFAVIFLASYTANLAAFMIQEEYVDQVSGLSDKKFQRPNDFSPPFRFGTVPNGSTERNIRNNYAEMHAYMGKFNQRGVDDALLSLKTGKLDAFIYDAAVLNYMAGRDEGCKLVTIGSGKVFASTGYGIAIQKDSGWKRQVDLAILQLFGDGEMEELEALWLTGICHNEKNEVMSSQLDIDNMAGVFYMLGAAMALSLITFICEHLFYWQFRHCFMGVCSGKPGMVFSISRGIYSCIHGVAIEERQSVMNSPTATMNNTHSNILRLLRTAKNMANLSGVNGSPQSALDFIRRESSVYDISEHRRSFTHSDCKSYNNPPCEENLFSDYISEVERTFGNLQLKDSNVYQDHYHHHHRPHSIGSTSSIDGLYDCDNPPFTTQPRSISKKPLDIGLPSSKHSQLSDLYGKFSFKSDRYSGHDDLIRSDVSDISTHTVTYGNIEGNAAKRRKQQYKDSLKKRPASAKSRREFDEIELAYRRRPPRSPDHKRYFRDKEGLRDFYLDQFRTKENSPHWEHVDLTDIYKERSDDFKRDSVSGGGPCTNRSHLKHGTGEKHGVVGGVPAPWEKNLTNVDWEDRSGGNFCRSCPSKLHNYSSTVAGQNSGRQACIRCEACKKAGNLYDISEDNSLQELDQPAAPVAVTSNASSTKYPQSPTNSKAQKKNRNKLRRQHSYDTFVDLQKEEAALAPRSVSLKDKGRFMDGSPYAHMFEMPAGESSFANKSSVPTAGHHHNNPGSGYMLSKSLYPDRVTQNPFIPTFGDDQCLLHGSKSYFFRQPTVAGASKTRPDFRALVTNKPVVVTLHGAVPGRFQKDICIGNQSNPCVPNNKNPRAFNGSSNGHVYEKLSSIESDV

As for `Cc1ccc(COC(=O)N2CC[C@@H](CNc3ncccn3)[C@H](F)C2)cc1` (racemic), the Bmax was determined as 0.86 pmol in series [1]; 1.58 pmol in series [3]; 1.05 pmol in series [6]; 0.69 pmol in [9]; 0.77 pmol in series [10]. For the same molecule, the Ratio in [2] came to 22; in series [4] it was 25; in series [5] it was 17; in series [7], 21; in series [8], 37.

Consider `Cc1ccc(COC(=O)N2CC[C@@H](CNc3ncccn3)[C@H]([18F])C2)cc1` (racemic), for which the Drug uptake result is “Not Active” in the series with Cerebellum; 62% in the series on Thalamus; “Active” with Cortex; “Active” in the series with Striatum; “Active” in series [16]; “Not Active” in series [17]. The figures for the Drug uptake entry with Brain and with Hippocampus were “Not Active” and 84%, respectively. In [11], this molecule returned a logD at 40 min, 10 µM of 2.66. Moreover, the dissociation constant Kd in series [12] is 7.1 nM; in series [13] it was 5.4 nM; in series [14], 5.1 nM; in series [15], 1.9 nM; in [18] it was 3.2 nM. Besides, the Ratio in the series on Nucleic Acid was 6.4.

Consider `Cc1ccc(COC(=O)N2CC[C@H](CNc3ncccn3)[C@H](F)C2)cc1` (racemic), for which the Bmax amounted to 1.12 pmol in series [1]; 1.65 pmol in series [3]; 1.41 pmol in series [6]; 1.05 pmol in [9]; 1.5 pmol in series [10]. Further, the Ratio was 19 in series [2]; 15 in series [4]; 8 in [5]; 15 in [7]; 18 in series [8].

For the molecule `Cc1ccc(COC(=O)N2CC[C@H](CNc3ncccn3)[C@H]([18F])C2)cc1` (racemic), the Drug uptake result is given as “Not Active” in the series on Cerebellum; 76% with Thalamus; “Active” in the series on Cortex; “Active” with Striatum; “Active” in series [16]; “Not Active” in series [17]. For the same molecule, the Drug uptake result is “Not Active” in the series on Brain and 91% in the series on Hippocampus. For the same molecule, the logD at 40 min, 10 µM in series [11] was found to be 2.8. Moreover, the dissociation constant (Kd) in series [12] came to 9.1 nM; in series [13], 15.2 nM; in [14], 9.3 nM; in series [15], 5.9 nM; in series [18], 9.8 nM. Moreover, the Ratio in the series with Nucleic Acid was determined as 12.1.
